# CHOP UPR activ = activators of apoptotic CHOP UPR arm, primary screen, cell-based, CHO-CHOP luciferase reporter, luminescence, uHTS. UPR activation; percent of tunicamycin response over DMSO baseline. activation, % at 10 µM. 0.34% of 330,000 active. AID 449763, 2010;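 active means at 10 µM dose, activation of 40% or more, normalized to positive control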;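 further: 100% = tunicamycin at 10 µg/mL and 0% = DMSO alone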
#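 Test system: CHO-CHOP cells, stable luciferase reporter of PERK-eIF2a-CHOP signalling | Quantity: 500 CHO-CHOP cells per well | Buffer or medium: F12 plus 10% serum | Compound dosing: 10 µM single point, 0.5% DMSO | Schedule: 6 h compound treatment, 37 °C | Signal: Luciferase luminescence | Control set: Tunicamycin high control, DMSO low control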
# aDG glyco act = activators of alpha-DG glycosylation, primary screen, uHTS, Pro5-aDG cells, AlphaScreen. alpha-DG glycosylation AlphaScreen (IIH6); 0% Pro5, 100% B10-LARGE cell signal. activation, % at 10 µM. 0.22% of 360,000 active. AID 624168, 2012;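 active means activation of at least 8% versus controls, or a plate z-score of at least 8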;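 further: Pro5 are CHO cells carrying HIG-tagged alpha-DG that lacks glycosylation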
# CHOP inh = inhibitors of CHOP promoter induction, primary screen, cell-based, unfolded protein response, luciferase reporter. CHO-K1 CHOP-promoter luciferase, tunicamycin-induced, 15-18 h. 3.8% of 220,000 active. inhibition, % at 10 µM. AID 2732, 2010;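 active means compounds that reduced the stress-induced luciferase reporter signal by more than about 70% of percent inhibition, limit read from the data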;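 further: 0% = tunicamycin plus vehicle and 100% = wells without tunicamycin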
# NR3A LBD binder = binders of NR3A ligand-binding domain, primary screen, biophysical, differential scanning fluorimetry, uHTS; Glutamate receptor ionotropic, NMDA 3A (GRIN3A) ligand-binding domain; NR3A LBD differential scanning fluorimetry, Tm shift; 0% = protein alone, 100% = glycine-bound protein; Tm shift relative to glycine control, % at 25 µM; 2.5% of 340,000 active;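 active means melting temperature shift of at least 10% of the positive control shift, at one fixed dose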
# UPR XBP1 act = activators of adaptive XBP1 UPR arm, primary screen, cell-based, CHO-XBP1 luciferase reporter, luminescence, uHTS; AID 463104, 2010; activation, % at 20 µM; 0.33% of 330,000 active; IRE1-XBP1 UPR activation; percent of tunicamycin response, DMSO as zero;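 active means versus positive control, 20 µM dose yields 30% or more activation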;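 further: 100% = tunicamycin at 10 µg/mL and 0% = DMSO only wells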
#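 Assay system: CHO-XBP1 luciferase reporter cells; Schedule: 6 h treatment, 37 °C; Detection: glow luminescence from Steady-Glo reagent; Benchmarks: high control tunicamycin 10 µg/mL final, low control DMSO vehicle only.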
# MPTP block = mitochondrial permeability transition pore inhibitors, primary screen, biochemical, isolated mouse mitochondria, absorbance; Ca2+ swelling absorbance, 30 min; inhibition, % at 10 µM; 1.4% of 360,000 active; AID 602449, 2012;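 active means inhibition of 50% or more, scaled per plate between neutral and stimulator controls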;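 further: 0% = DMSO wells given calcium and 100% = 1 mM EGTA wells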
# MPTP counter = fluorescence retest of MPTP screen hits in isolated mitochondria, single concentration. shares compounds with MPTP block. membrane potential, Rhodamine 123 fluorescence. inhibition, % at 10 µM. 78% of 5,000 active. AID 624504, 2012; in the data active means inhibition above about 22%;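 further: 0% = DMSO vehicle and 100% = positive control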
# MPTP swell DR = mitochondrial permeability transition pore inhibitors, dose response, biochemical, absorbance, uHTS hits; isolated mitochondria swelling; shares compounds with MPTP block; 58% of 780 active; IC50, µM; in the data active means IC50 below about 20 µM
# MPTP cs DR = fluorescent counter-screen in isolated mitochondria, dose response, counter-screen for MPTP inhibitor project, biochemical, fluorescence, uHTS hits | shares compounds with MPTP block | isolated mitochondria counterscreen, fluorescence read-out | IC50, µM | 49% of 780 active; in the data active means IC50 below about 80 µM
# * hit, by the source's call; . = not tested or not shown. The list is not random: actives were taken first. Their share in the collection is about 5.6%.
SMILES,CHOP UPR activ,aDG glyco act,CHOP inh,NR3A LBD binder,UPR XBP1 act,MPTP block,MPTP counter,others
O=C(/C=C/c1c(Cl)cccc1Cl)Nc1ccncc1,0,1,50,27*,2,62*,57*,
C/C(=N\NC(=O)c1ccc(Br)cc1)C1C(=O)c2ccccc2C1=O,2,0,-17,14*,5,74*,79*,
O=C(CCN1C(=O)/C(=C/c2ccccc2)SC1=S)N1CCCCCC1,10,0,.,-3,0,77*,82*,
O=[N+]([O-])c1cc(-c2ccccc2)cc([N+](=O)[O-])c1O,.,0,.,-7,.,78*,89*,
O=[N+]([O-])c1cccc(N=Nc2ccc(O)cc2O)c1,.,0,.,-8,.,84*,73*,
C=CCN1C(=O)c2ccc(C(=O)N3CCN(c4ccccc4OC)CC3)cc2C1=O,1,0,.,0,-1,-1,.,
O=C1/C(=C\c2cccc(O)c2O)SC(=S)N1Cc1ccccc1,15,0,.,38*,5,92*,46*,
CC1CCC(NC(=O)C2c3ccccc3C(=O)N2Cc2cccs2)CC1 (stereo unspecified),2,0,12,1,-1,0,.,
O=C(COC(=O)C12CC3CC(CC(C3)C1)C2)NCc1ccccc1,0,0,.,0,0,1,.,
CCOC(=O)c1ccc(N2C(=O)C(O)=C(C(C)=O)C2c2ccc([N+](=O)[O-])cc2)cc1 (stereo unspecified),0,0,.,-2,-7,0,.,
CC(=O)N/N=C/C1=CCC2CC1C2(C)C (stereo unspecified),-1,0,17,0,-3,-1,.,
CC(=O)OC[C@@H]1CN(Cc2ccccc2)C[C@H](n2cnc3c(NCC(C)C)ncnc32)O1,.,0,.,.,.,0,.,
O=C(COc1ccc2c(c1)OCO2)NCc1cccs1,1,0,.,-1,1,0,.,
O=C(O)Cc1csc2ccccc12,-1,0,18,2,-3,-2,.,
C[C@H]1COC(=O)[C@@H](CC(=O)OC(C)(C)C)C/C=C\C[C@@H](CC(=O)N(CCO)Cc2ccccc2)C(=O)N1,2,0,.,0,-1,0,.,
Cc1ccc(/C(=N/Nc2nc3ccccc3s2)C2=C(O)c3ccccc3C2=O)cc1,-1,-1,35,19*,7,90*,71*,
CC1CCCCN1S(=O)(=O)c1ccc(C(=O)Nc2ccccc2-c2nc3ccccc3[nH]2)cc1 (stereo unspecified),5,1,26,30*,-2,74*,75*,
FC(F)Oc1ccccc1NC(=S)Nc1cccnc1,0,0,23,-2,4,2,.,
COCCN(CCOC)S(=O)(=O)c1ccc(C(=O)Nc2nc(-c3ccccc3)c(C(=O)c3ccccc3)s2)cc1,6,0,49,2,0,2,.,
COc1ccc(C(C)=NNc2ccc([N+](=O)[O-])cc2S(=O)(=O)Nc2ccccc2C(=O)O)c(OC)c1,-1,0,.,9,-1,86*,38*,
COCCCN1CCN(C2Cc3ccccc3Sc3ccc(Cl)cc32)CC1 (stereo unspecified),0,0,45,-2,-1,-3,.,

# High-throughput results deposited in PubChem BioAssay by several laboratories.
